Experimental data from PMC5421626 (Japanese Journal of Clinical Oncology, 2017).
Read-outs that look alike come from different tables or passages of the source. Where a SMILES comes first, the peptide text is derived from it. [ ]: non-standard residue; d: D form. The star is where a group is joined. dPhe(4-NHCONH2) = NC(=O)Nc1ccc(C[C@@H](N)C(=O)O)cc1; Dihydroorotyl(S) = O=C1C[C@@H](C(=O)*)NC(=O)N1; dPhe(4-Cl) = N[C@H](Cc1ccc(Cl)cc1)C(=O)O; Phe(4-NH2) = Nc1ccc(C[C@H](N)C(=O)O)cc1; d2Nal = N[C@H](Cc1ccc2ccccc2c1)C(=O)O; Lys(iPr) = CC(C)NCCCC[C@H](N)C(=O)O; d3Pal = N[C@H](Cc1cccnc1)C(=O)O

Experiments:
serum testosterone [1] = conditions: Study CL-0003, 1-month regimen, cited from earlier work
serum testosterone [2] = test: Serum testosterone suppression; assay type: in vivo, human (Japanese patients with prostate cancer); conditions: completers–FAS
Safety assessment = assay type: in vivo, human (Japanese patients with prostate cancer); conditions: for incidence of serious AEs / incidence of ADRs / overall incidence of AEs: SAF
Procedure, shortened: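 The safety set covered all dosed patients, given a subcutaneous 240 mg initial dose, then 360 or 480 mg maintenance every 84 days for 12 months. Recorded were AEs, serious AEs and ADRs (including injection-site reactions), with AEs graded by NCI-CTCAE v4.0, plus biochemistry, hematology, urinalysis, vital signs and 12-lead ECG. Frequencies were tabulated by MedDRA System Organ Class and Preferred Term.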

[3] = test system: serum prostate-specific antigen (PSA); test: Serum PSA response and PSA failure, Phase II 3-month degarelix study; assay type: in vivo, human (Japanese patients with prostate cancer); conditions: FAS; for median percent change in serum PSA level from baseline to Day 364: range −99.9%
Procedure, shortened: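 Randomised 1:1 by minimisation, patients got a subcutaneous 240 mg initial dose, then from Day 28 360 or 480 mg (60 mg/ml) every 84 days for four doses. In the full analysis set, percent change in serum PSA from baseline was calculated at Days 28 and 364. PSA failure (relapse) over Days 0–364 was given as a proportion with two-sided 95% CI, and cumulative incidence by Kaplan–Meier.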

serum PSA = conditions: Study CL-0003, 1-month regimen, cited from earlier work
serum testosterone [4] = conditions: Study CS18, 3-month regimen, cited from earlier work
[5] = Plasma pharmacokinetics of degarelix; assay type: in vivo, human (Japanese patients with prostate cancer); conditions: for GMR (95% CI) of Ctrough values between Days 28 and 364: human plasma, LC-MS/MS, geometric mean ratio, PKAS; for Cmax / Tmax: male, human, plasma, sc
Procedure, shortened: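 Patients got a subcutaneous 240 mg (40 mg/ml) initial dose, then 360 or 480 mg (60 mg/ml) every 84 days from Day 28, for four doses. Plasma was sampled every 28 days and assayed by validated LC-MS/MS (LOQ 0.5 ng/ml). Ctrough was taken on Days 28, 112, 196, 280 and 364, and GMRs with 95% CIs were compared. In a subset, samples 3 and 7 days after Day 28 gave Cmax and Tmax. Analysis set: PKAS.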

CC(=O)N[C@H](Cc1ccc2ccccc2c1)C(=O)N[C@H](Cc1ccc(Cl)cc1)C(=O)N[C@H](Cc1cccnc1)C(=O)N[C@@H](CO)C(=O)N[C@@H](Cc1ccc(NC(=O)[C@@H]2CC(=O)NC(=O)N2)cc1)C(=O)N[C@H](Cc1ccc(NC(N)=O)cc1)C(=O)N[C@@H](CC(C)C)C(=O)N[C@@H](CCCCNC(C)C)C(=O)N1CCC[C@H]1C(=O)N[C@H](C)C(N)=O [degarelix] (Ac-[d2Nal][dPhe(4-Cl)][d3Pal]S[Phe(4-NH2)](Dihydroorotyl(S))[dPhe(4-NHCONH2)]L[Lys(iPr)]P[dA]-NH2)
cumulative probability of serum testosterone ≤0.5 ng/ml (serum testosterone [1]; 80 mg maintenance-dose group): 94.5%
cumulative probability of serum testosterone ≤0.5 ng/ml (serum testosterone [1]; 160 mg maintenance-dose group): 95.2%
proportion of patients with a serum testosterone level ≤0.5 ng/ml from Days 28 to 364 (serum testosterone [2]; 360 mg group, 95% CI 76.85–94.45%): 87.50%
proportion of patients with a serum testosterone level ≤0.5 ng/ml from Days 28 to 364 (serum testosterone [2]; 480 mg group, 95% CI 89.92–99.65%): 97.10%
patients with AEs related to injection site reactions (Safety assessment; 360 mg group): 50.0%
incidence of serious AEs (Safety assessment; 360 mg group, 13/76): 17.1%
incidence of ADRs (Safety assessment; 360 mg group, 68/76): 89.5%
overall incidence of AEs (Safety assessment; 360 mg group, 72/76): 94.7%
deaths (patients) (Safety assessment; 360 mg group, suicide after initial dose, before maintenance dose): One
patients with AEs related to injection site reactions (Safety assessment; 480 mg group): 60.5%
patients with marked increase (≥480 ms) in QTcF on Day 364 (Safety assessment; 480 mg group, 12-lead electrocardiogram): one
incidence of serious AEs (Safety assessment; 480 mg group, 7/76): 9.2%
incidence of ADRs (Safety assessment; 480 mg group, 71/76): 93.4%
overall incidence of AEs (Safety assessment; 480 mg group, 73/76): 96.1%
patients who discontinued the treatment because of injection site reactions (Safety assessment; both groups): no patient
severity of injection site reactions (Safety assessment; both groups, NCI-CTCAE v4.0): mild or moderate (Grade 1 or 2)
median percent change in serum PSA level from baseline to Day 28 ([3]; 360 mg group (after 240 mg initial dose)): −70.4%
proportion of patients with PSA failure (serum PSA relapse) from baseline to Day 364 ([3]; 360 mg group): 2.7%
median percent change in serum PSA level from baseline to Day 364 ([3]; 360 mg group, −51.3%): −95.05%
median percent change in serum PSA level from baseline to Day 28 ([3]; 480 mg group (after 240 mg initial dose)): −79.9%
proportion of patients with PSA failure (serum PSA relapse) from baseline to Day 364 ([3]; 480 mg group): 1.3%
median percent change in serum PSA level from baseline to Day 364 ([3]; 480 mg group, −44.0%): −96.43%
percent change in PSA at Day 28 (serum PSA; 80 mg maintenance-dose group): –80.14%
percent change in PSA at Day 28 (serum PSA; 160 mg maintenance-dose group): –79.52%
cumulative probability of serum testosterone ≤0.5 ng/ml (serum testosterone [4]; 360 mg group): 89.0%
cumulative probability of serum testosterone ≤0.5 ng/ml (serum testosterone [4]; 480 mg group): 93.3%
GMR (95% CI) of Ctrough values between Days 28 and 364 ([5]; 360 mg group): 1.258 (1.114–1.421)
GMR (95% CI) of Ctrough values between Days 28 and 364 ([5]; 480 mg group): 1.752 (1.589–1.932)
steady state of plasma concentration ([5]; both dose groups (360 and 480 mg every 84 days)): did not achieve steady state by Day 364
Cmax ([5]; 360 mg): 74.7 ± 30 ng/mL
Tmax ([5]; 360 mg): 71.3 h
Cmax ([5]; 480 mg): 98.5 ± 31.7 ng/mL
Tmax ([5]; 480 mg): 70.8 h
